pEC50: −log10 of the molar value. Values belong to the molecule of their own block, whether it stands above or below them.
Key:
[1] = target: Adenylate cyclase type 1 (Homo sapiens) (UniProt Q08828); assay: Activation of human platelet adenylate cyclase at the concentration of 10 uMol; type: functional
How it was run: (§1)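 Adenylate cyclase in membranes prepared from human platelet-rich plasma, compound tested as Na salt. Activity is given as percent (mean ± SE) of measurable enzyme activity without drug, n = 8, with significance tested against the respective control. The method follows ref 17.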

[2] = target: Adenylate cyclase type 1 (Homo sapiens) (UniProt Q08828); assay: Activation of human platelet adenylate cyclase at the concentration of 1 uMol; type: functional; how it was run: as §1
Bos taurus = organism: Bos taurus; assay: Effective concentration of compound for relaxation of bovine coronary artery; type: functional
Canis familiaris [3] = assay: Percent change in blood pressure produced by the compound on dogs by intravenous infusion rate of 1000 ng/kg/min; type: functional, Canis lupus familiaris
How it was run: (§2)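 The compound was infused into a femoral vein at increasing concentrations, each dose level for 3 min. Mean peripheral blood pressure was taken in the femoral artery and heart rate by cardiotachometer. Total and coronary vascular resistance were calculated as blood pressure divided by the corresponding flow. Values are maximum changes as percent of resting values.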

Canis familiaris [4] = assay: Percent change in blood pressure produced by the compound on dogs by intravenous infusion rate of 500 ng/kg/min; type: functional, Canis lupus familiaris; how it was run: as §2
Canis familiaris [5] = assay: Percent change in blood pressure produced by the compound on dogs by intravenous infusion rate of 5000 ng/kg/min; type: functional, Canis lupus familiaris; how it was run: as §2
Canis familiaris [6] = assay: Percent change in cardiac out put produced by the compound on dogs by intravenous infusion rate of 1000 ng/kg/min; type: functional, Canis lupus familiaris, Heart; how it was run: as §2
Canis familiaris [7] = assay: Percent change in cardiac out put produced by the compound on dogs by intravenous infusion rate of 500 ng/kg/min; type: functional, Canis lupus familiaris, Heart; how it was run: as §2
Canis familiaris [8] = assay: Percent change in total peripheral resistance produced by the compound on dogs by intravenous infusion rate of 500 ng/kg/min; type: functional, Canis lupus familiaris; how it was run: as §2
Canis familiaris [9] = assay: Percent change in total peripheral resistance produced by the compound on dogs by intravenous infusion rate of 5000 ng/kg/min; type: functional, Canis lupus familiaris; how it was run: as §2
Canis familiaris [10] = assay: Percent change in coronary resistance produced by the compound on dogs by intravenous infusion rate of 5000 ng/kg/min; type: functional, Canis lupus familiaris; how it was run: as §2
Canis familiaris [11] = assay: Percent change in heart rate produced by the compound on dogs by intravenous infusion rate of 1000 ng/kg/min; type: functional, Canis lupus familiaris; how it was run: as §2
Canis familiaris [12] = assay: Percent change in heart rate produced by the compound on dogs by intravenous infusion rate of 500 ng/kg/min; type: functional, Canis lupus familiaris; how it was run: as §2
Canis familiaris [13] = assay: Percent change in heart rate produced by the compound on dogs by intravenous infusion rate of 5000 ng/kg/min; type: functional, Canis lupus familiaris; how it was run: as §2
Canis familiaris [14] = assay: Percent change in total peripheral resistance produced by the compound on dogs by intravenous infusion rate of 1000 ng/kg/min; type: functional, Canis lupus familiaris; how it was run: as §2
Canis familiaris [15] = assay: Percent change in cardiac out put produced by the compound on dogs by intravenous infusion rate of 5000 ng/kg/min; type: functional, Canis lupus familiaris, Heart; how it was run: as §2
Canis familiaris [16] = assay: Percent change in coronary resistance produced by the compound on dogs by intravenous infusion rate of 1000 ng/kg/min; type: functional, Canis lupus familiaris; how it was run: as §2
Canis familiaris [17] = assay: Percent change in coronary resistance produced by the compound on dogs by intravenous infusion rate of 500 ng/kg/min; type: functional, Canis lupus familiaris; how it was run: as §2
Canis familiaris [18] = assay: Percent change in blood pressure produced by the compound on dogs by intravenous infusion rate of 50 ng/kg/min; type: functional, Canis lupus familiaris; how it was run: as §2
Canis familiaris [19] = assay: Percent change in cardiac out put produced by the compound on dogs by intravenous infusion rate of 50 ng/kg/min; type: functional, Canis lupus familiaris, Heart; how it was run: as §2
Canis familiaris [20] = assay: Percent change in total peripheral resistance produced by the compound on dogs by intravenous infusion rate of 50 ng/kg/min; type: functional, Canis lupus familiaris; how it was run: as §2
Canis familiaris [21] = assay: Percent change in heart rate produced by the compound on dogs by intravenous infusion rate of 50 ng/kg/min; type: functional, Canis lupus familiaris; how it was run: as §2
Canis familiaris [22] = assay: Percent change in coronary resistance produced by the compound on dogs by intravenous infusion rate of 50 ng/kg/min; type: functional, Canis lupus familiaris; how it was run: as §2
Homo sapiens = organism: Homo sapiens; assay: Inhibitory concentration of compound in human platelet rich plasma against 2 umol of ADP-induced aggregation; type: functional

Sequence of Adenylate cyclase type 1 (Homo sapiens) (Q08828 whole entry, looked up): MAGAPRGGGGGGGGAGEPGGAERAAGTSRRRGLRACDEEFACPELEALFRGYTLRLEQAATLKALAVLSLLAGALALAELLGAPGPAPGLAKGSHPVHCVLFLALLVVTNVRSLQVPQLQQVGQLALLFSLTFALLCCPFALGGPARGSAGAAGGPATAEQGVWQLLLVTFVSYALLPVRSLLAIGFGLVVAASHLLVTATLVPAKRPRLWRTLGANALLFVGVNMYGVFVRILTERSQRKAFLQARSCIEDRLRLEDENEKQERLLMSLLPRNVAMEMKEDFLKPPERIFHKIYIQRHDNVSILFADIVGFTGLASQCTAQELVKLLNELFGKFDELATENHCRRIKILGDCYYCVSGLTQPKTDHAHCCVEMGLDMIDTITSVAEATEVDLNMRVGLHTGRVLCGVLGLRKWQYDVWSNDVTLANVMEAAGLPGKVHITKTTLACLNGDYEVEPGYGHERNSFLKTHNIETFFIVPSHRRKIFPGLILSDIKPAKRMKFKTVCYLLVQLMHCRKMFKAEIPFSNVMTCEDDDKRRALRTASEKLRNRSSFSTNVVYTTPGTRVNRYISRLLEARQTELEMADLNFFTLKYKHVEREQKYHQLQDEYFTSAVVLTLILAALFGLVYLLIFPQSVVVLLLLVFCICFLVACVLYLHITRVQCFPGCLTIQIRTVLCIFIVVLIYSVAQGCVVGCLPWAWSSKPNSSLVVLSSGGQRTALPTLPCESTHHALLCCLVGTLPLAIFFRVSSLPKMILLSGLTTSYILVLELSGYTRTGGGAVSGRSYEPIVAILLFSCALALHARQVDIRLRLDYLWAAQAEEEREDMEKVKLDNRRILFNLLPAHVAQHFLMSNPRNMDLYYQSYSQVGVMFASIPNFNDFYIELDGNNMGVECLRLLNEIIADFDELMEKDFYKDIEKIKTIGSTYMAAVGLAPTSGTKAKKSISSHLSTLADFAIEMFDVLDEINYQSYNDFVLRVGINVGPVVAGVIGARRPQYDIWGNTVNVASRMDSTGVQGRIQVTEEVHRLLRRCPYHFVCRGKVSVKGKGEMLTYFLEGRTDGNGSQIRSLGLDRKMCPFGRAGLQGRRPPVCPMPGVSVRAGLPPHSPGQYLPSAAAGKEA

Activity [1]: 825%
Activity [2]: 239%
pEC50 (Bos taurus): 6.40
SMILES: CCCCC[C@H](O)/C=C/[C@H]1[C@H](O)CC2O/C(=C\CCCC(=O)[O-])C(=O)[C@@H]21.[Na+] (stereo partly drawn)
Hemodynamic change (Canis familiaris [3]): -13.3%
Hemodynamic change (Canis familiaris [4]): -8.1%
Hemodynamic change (Canis familiaris [5]): -49%
Hemodynamic change (Canis familiaris [6]): -3.9%
Hemodynamic change (Canis familiaris [7]): -1.6%
Hemodynamic change (Canis familiaris [8]): -8.3%
Hemodynamic change (Canis familiaris [9]): -40.7%
Hemodynamic change (Canis familiaris [10]): -28.8%
Hemodynamic change (Canis familiaris [11]): -2%
Hemodynamic change (Canis familiaris [12]): 0%
Hemodynamic change (Canis familiaris [13]): -13.8%
Hemodynamic change (Canis familiaris [14]): -13.3%
Hemodynamic change (Canis familiaris [15]): -22.3%
Hemodynamic change (Canis familiaris [16]): -6.1%
Hemodynamic change (Canis familiaris [17]): -2.2%

Activity [1]: 1740%
Activity [2]: 374%
pEC50 (Bos taurus): 7.37
IC50 (Homo sapiens): 1 ng/mL
SMILES: CCCCC[C@H](O)/C=C/[C@@H]1[C@H]2C/C(=C/CCCC(=O)[O-])O[C@H]2C[C@H]1O.[Na+] [EPOPROSTENOL SODIUM]
Hemodynamic change (Canis familiaris [18]): -13.6%
Hemodynamic change (Canis familiaris [19]): -5.6%
Hemodynamic change (Canis familiaris [20]): -11.5%
Hemodynamic change (Canis familiaris [21]): 3.6%
Hemodynamic change (Canis familiaris [22]): -2.8%

IC50 (Homo sapiens): 15 ng/mL
SMILES: CCCCC[C@H](O)/C=C/[C@@H]1[C@H]2C(=O)/C(=C/CCCC(=O)[O-])O[C@H]2C[C@H]1O.[Na+]
